# High-throughput results deposited in PubChem BioAssay by several laboratories.
# Xi reactivation = activators of X-chromosome reactivation in mouse fibroblasts | XiGFP mouse fibroblasts, % GFP-positive cells imaging, 3 d; cells co-treated with 5-aza-dC sensitizer; scaled so ellipticine positive control = 100% | activation, % at 7.58 µM | 360,000 compounds, 0.055% hits;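 active = mean normalized replicate activation at least 10% and every replicate at or above 10%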;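 note: 0% = median of on-plate neutral control wells and 100% = ellipticine 6 µM median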
#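 Schedule: 3 d treatment, 15 min room-temperature fixation; system: 68-5-11 XiGFP fibroblast line; buffer or medium: DMEM plus 5-aza-dC sensitizer; control set: ellipticine 6 µM positive control; compound: one concentration, pinned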
# Myeloid diff MLP = myeloid differentiation induction | ER-HoxA9 myeloid progenitors, lysozyme-GFP differentiation, flow cytometry | calls only at 10 µM | 360,000 compounds, 1% hits | AID 624256;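 active = normalized GFP-positive differentiation at or above the plate's own cutoff, the solvent-only control mean plus 3 SD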;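 note: cells exposed to compound for four days before flow analysis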
# ABCB6 inh MLPCN = human ABCB6 transporter inhibition; Q9NP58; K562-ABCB6 porphyrin accumulation, flow cytometry, 1 h; stronger effect = lower value; fluorescence ratio to DMSO, % at 10 µM; 360,000 compounds, 0.19% hits;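 active = fluorescence ratio to DMSO below 75%, the collection mean minus 3 SD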;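 note: signal is porphyrin accumulated inside mitochondria; 100% equals median channel fluorescence of DMSO control wells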
# Target sequence (Q9NP58 whole entry, looked up): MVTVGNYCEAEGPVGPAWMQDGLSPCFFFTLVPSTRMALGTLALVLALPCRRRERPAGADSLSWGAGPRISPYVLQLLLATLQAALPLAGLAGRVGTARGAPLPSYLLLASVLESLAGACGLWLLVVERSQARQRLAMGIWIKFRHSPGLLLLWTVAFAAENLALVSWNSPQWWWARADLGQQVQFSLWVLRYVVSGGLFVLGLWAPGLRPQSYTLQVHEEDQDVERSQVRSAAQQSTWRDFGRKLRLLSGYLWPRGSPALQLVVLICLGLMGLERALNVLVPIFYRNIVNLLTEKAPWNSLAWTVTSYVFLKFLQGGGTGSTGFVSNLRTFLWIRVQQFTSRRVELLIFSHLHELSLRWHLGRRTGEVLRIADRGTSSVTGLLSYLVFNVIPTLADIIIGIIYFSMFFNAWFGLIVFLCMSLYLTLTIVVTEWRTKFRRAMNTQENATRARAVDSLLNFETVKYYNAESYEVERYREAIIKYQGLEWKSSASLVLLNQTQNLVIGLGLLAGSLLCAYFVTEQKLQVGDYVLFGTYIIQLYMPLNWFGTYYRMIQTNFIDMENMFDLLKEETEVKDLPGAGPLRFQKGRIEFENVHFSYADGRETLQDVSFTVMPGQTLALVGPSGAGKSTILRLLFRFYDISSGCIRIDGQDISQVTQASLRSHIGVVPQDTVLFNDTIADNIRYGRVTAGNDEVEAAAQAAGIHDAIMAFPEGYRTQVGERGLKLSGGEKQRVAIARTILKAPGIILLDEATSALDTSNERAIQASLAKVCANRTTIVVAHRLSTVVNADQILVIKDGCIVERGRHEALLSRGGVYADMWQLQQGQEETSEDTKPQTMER
# * = called active by the depositor; i = inactive; ? = inconclusive; / = no result shown; + = active, no number. The entries come from a sample that favours hits as a whole.
SMILES,Xi reactivation,Myeloid diff MLP,ABCB6 inh MLPCN
C[C@@H]1CN([C@H](C)CO)C(=O)c2ccccc2-c2ccccc2CO[C@H]1CN(C)C(=O)Nc1cccc(F)c1,-1,/,/
CC(C)Cn1c(=O)c(C(=O)Nc2ccncc2)c(O)c2ccccc21,0,+,120
CC1CCN(c2ccc3nnc(CCC(=O)NCc4ccco4)n3n2)CC1,0,i,92
O=C(O)c1cc(-c2ccc3ccccc3n2)nc2ccccc12,0,i,99
C[C@@H]1CCCCO[C@H](CN(C)S(C)(=O)=O)[C@H](C)CN([C@@H](C)CO)C(=O)c2cc(NS(=O)(=O)c3cn(C)cn3)ccc2O1,0,/,/
COc1ccc(C2C(C(C)=O)=C(C)N=c3s/c(=C\c4cc(C)n(C)c4C)c(=O)n32)c(OC)c1 (stereo not given),/,+,225
COc1ccc(CN(C)C[C@H]2Oc3ccc(NS(=O)(=O)c4cccs4)cc3CC(=O)N([C@@H](C)CO)C[C@@H]2C)cc1,-1,/,/
Cc1noc(C)c1NC(=O)N1C[C@@H](O)COC[C@H]2O[C@H](CC(=O)NCC3CCCCC3)CC[C@@H]21,0,/,/
O=C(N[C@@H]1C=C[C@@H](CC(=O)N2CCc3ccccc3C2)O[C@H]1CO)C1CC1,0,/,/
COc1ccc2noc3c2c1C(=O)c1ccccc1-3,/,+,346
CC(NC(=O)Nc1ccc(O)cc1)(C(F)(F)F)C(F)(F)F,/,i,108
CS(=O)(=O)N1[C@@H]2c3ccc(-c4cccc(F)c4)c(=O)n3C[C@H]1[C@H](CO)[C@H]2C(=O)N1CCOCC1,0,/,/
C[C@@H]1CN([C@@H](C)CO)C(=O)c2c(c3ccccc3n2C)-c2ccccc2CO[C@@H]1CN(C)Cc1ccc(Oc2ccccc2)cc1,0,/,/
COc1ccc(S(=O)(=O)Nc2ccc3c(c2)C(=O)N([C@@H](C)CO)C[C@@H](C)[C@@H](CN(C)Cc2ccc(C(=O)O)cc2)OCCCC[C@H](C)O3)cc1,3,/,/
O=C(NC(=S)NNC(=O)c1cnccn1)c1ccc(Cl)cc1,0,+,87
Cc1ccc(C2=CSC3=NNC4(CCCCC4)NN23)cc1,0,+,218
CC(C)n1cc(-c2nc(C(=O)NN)cs2)c(=O)n(Cc2ccccc2)c1=O,0,+,102
O=S(=O)(c1cccc(F)c1)N1CC[C@@H]2[C@H]1c1cc(C#Cc3cccc(F)c3)ccc1N[C@@H]2CO,0,/,/
COc1ccc(N(C(=O)CCl)C(C(=O)NCCc2ccccc2)c2cccs2)cc1Cl (stereo not given),1,?,25*
CC(=O)N1CC2(C1)[C@@H](c1ccc(-c3cccc(F)c3)cc1)[C@@H](CO)N2CC1CCCC1,0,/,/
Cc1cc(C)c(-c2csc(NC(=O)/C=C/c3cccs3)n2)c(C)c1,0,+,93
CC(C)CN1CCN(C(=O)COC(=O)c2ccc(S(C)(=O)=O)c([N+](=O)[O-])c2)CC1,0,+,107
C[C@H]1CN([C@@H](C)CO)C(=O)Cc2cc(NS(=O)(=O)c3ccccc3)ccc2O[C@H]1CN(C)C(=O)Nc1ccc2c(c1)OCO2,-1,/,/
C[C@H](CO)N1C[C@H](C)[C@H](CN(C)CC2CCOCC2)Oc2cc(C#CC3CC3)ccc2S1(=O)=O,0,/,/
C[C@H]1CN([C@@H](C)CO)C(=O)Cc2cc(NC(=O)C3CC3)ccc2O[C@H]1CN(C)Cc1ccccc1,0,/,/
SMILES,Xi reactivation,Myeloid diff MLP,ABCB6 inh MLPCN
CN1c2ccc(-c3ccccc3F)cc2[C@@H]2[C@@H](CCN2C(=O)CN2CCOCC2)[C@@H]1CO,0,/,/
NC(=S)N/N=C/c1ccc(-c2cc(Cl)cc(Cl)c2)o1,/,i,113
CCCCn1c(N)c(N(CCOC)C(=O)CSc2n[nH]c(-c3ccc(OC)cc3)n2)c(=O)[nH]c1=O,0,i,105
CC(Sc1nnc(Nc2ccccc2)s1)C(=O)Nc1nc(-c2ccccc2)cs1 (stereo not given),0,+,135
CN1C[C@@H]2[C@@H]3C(=O)N(C)C(=O)[C@@H]3[C@](Cc3ccccc3)(C1=O)N2C(=O)c1ccc(F)cc1,0,i,96
CCC(=O)N1C[C@@H](C)[C@H](OC)CN(C)C(=O)c2cc(NC(=O)c3ccno3)ccc2OC[C@@H]1C,0,/,/
Cn1c(=O)c2c(SCC(=O)Nc3nccs3)nc(C3CC3)nc2n(C)c1=O,0,+,161
CCOC(=O)CC12CN3CN(C1)CC(CC(=O)OCC)(C3)C2=O,/,+,97
CO[C@H]1CN(C)C(=O)c2ccc(NS(=O)(=O)c3ccccc3Cl)cc2OC[C@H](C)NC[C@H]1C,0,/,/
Cn1nnnc1Sc1c(Cl)cccc1[N+](=O)[O-],0,i,98
CCCC#Cc1ccc2c(c1)O[C@H](CN(C)CCC)[C@H](C)CN([C@H](C)CO)S2(=O)=O,-1,/,/
CCNC(=O)[C@H]1[C@H](CO)[C@H]2Cn3c(ccc(C4=CCCC4)c3=O)[C@@H]1N2Cc1ccccc1,0,/,/
C[n+]1c2cc(N)ccc2cc2ccc(N)cc21,53*,?,i
Cc1nn(-c2ccccc2)c(Cl)c1/C=N/NC(=O)c1cccc(S(=O)(=O)N2CCCC2)c1,0,i,96
CC1=Nc2ccccc2/C1=C\c1nc(-c2ccccc2)oc1O,/,i,117
Cc1sc2ncnc(N3CCN(CCOc4ccc(Cl)cc4)CC3)c2c1C,/,+,98
O=C(Cc1ccncc1)Nc1ccc2c(c1)[C@@H]1C[C@H](CC(=O)NC3CCCCC3)O[C@H](CO)[C@@H]1O2,0,/,/
CC(C)C#Cc1cnc2c(c1)C(=O)N([C@H](C)CO)C[C@H](C)[C@H](CN(C)C(=O)c1ccc3c(c1)OCO3)O2,0,/,/
Cc1nc2c3cc(F)ccc3n(Cc3ccc(F)cc3)c2s1,0,+,80
O=C(NCCc1ccccc1)C(=O)NCCC1CCCCN1S(=O)(=O)c1ccccc1 (stereo not given),0,i,101
O=C(Nc1ccc(-c2noc(COc3ccccc3Cl)n2)cc1)c1ccco1,/,+,99
C[C@@H]1CN([C@@H](C)CO)C(=O)c2cc(NC(=O)Nc3ccc4c(c3)OCO4)ccc2O[C@@H](C)CCCCO[C@H]1CN(C)C(=O)c1ccccc1,0,/,/
ON=C1c2ccccc2-c2ccccc21,1,i,100
COc1ccc(CN(Cc2nc3ccccc3c(=O)[nH]2)C(=O)NC2CCCCC2)cc1,/,i,96
CCCSc1nc(N2CCOCC2)c2c(c1C#N)CCCC2,/,i,91
SMILES,Xi reactivation,Myeloid diff MLP,ABCB6 inh MLPCN
CO[C@@H]1CN(C)C(=O)c2ccc(NC(=O)c3ccc(F)cc3)cc2OC[C@H](C)N(C(=O)CC2CC2)C[C@H]1C,0,/,/
CC(C)(C)n1ncc2c(=O)n(CC(=O)NCc3ccco3)cnc21,/,i,96
C=CCSC(=C(C#N)C#N)c1cc2c([nH]1)CCCC2,/,+,121
C[C@H]1CN([C@@H](C)CO)C(=O)Cc2cc(NC(=O)c3ccncc3)ccc2O[C@@H]1CN(C)S(=O)(=O)c1cn(C)cn1,0,/,/
Cn1cnc(CCNC(=O)C[C@@H]2CC[C@@H]3[C@H](COC[C@H](O)CN3C(=O)C3CC3)O2)c1,0,/,/
COc1ccc(S(=O)(=O)N2CCC3(CC2)CN(C(=O)c2cccnc2)[C@@H](CO)c2c3c3ccc(OC)cc3n2C)cc1,0,/,/
CCN(CC)C(=O)CSc1nc(-c2ccccc2)ccc1C#N,0,i,98
